Bioassay records deposited in PubChem by several laboratories.
The list is not random: actives were taken first. Their share in the collection is about 2.6%.
ASAP1 GAP inh – inhibitors of human ASAP1 ArfGAP activity; Q9ULH1; 0.19% of 360,000 active; ASAP1-stimulated ARF1 GTP hydrolysis, GDP FP detection; inhibition, % at 16.5 µM; in the data active = inhibition above about 25%
Target sequence (Q9ULH1 325-724 limits assumed): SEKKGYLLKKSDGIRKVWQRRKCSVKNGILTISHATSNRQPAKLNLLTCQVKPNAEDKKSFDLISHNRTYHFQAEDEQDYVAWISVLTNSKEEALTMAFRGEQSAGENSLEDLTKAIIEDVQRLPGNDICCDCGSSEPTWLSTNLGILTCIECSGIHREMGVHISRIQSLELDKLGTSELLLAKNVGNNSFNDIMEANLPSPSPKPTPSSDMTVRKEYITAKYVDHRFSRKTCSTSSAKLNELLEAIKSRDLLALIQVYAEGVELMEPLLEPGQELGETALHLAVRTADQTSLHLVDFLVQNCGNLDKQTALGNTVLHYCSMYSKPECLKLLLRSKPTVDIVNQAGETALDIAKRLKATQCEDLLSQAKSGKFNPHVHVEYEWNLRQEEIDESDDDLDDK
esBAF inh – inhibitors of esBAF chromatin remodeling in mouse ES cells; Bmi1-luciferase knock-in reporter, 24 h; 100% = twice the neutral-well signal; 2% of 350,000 active; reporter increase, % at 12.5 µM; AID 602393; in the data active = activation above about 40%; inconclusive = no clear call, values can overlap the other calls;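 note: a rise in the Bmi1 reporter signal indicates esBAF inhibition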
ARFGAP1 inhibitor – inhibitors of rat ARFGAP1; Q62848; Arfgap1-stimulated ARF1 GTP hydrolysis, GDP FP detection; inhibition, % at 16.5 µM; 0.26% of 360,000 active; AID 651572;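 active = inhibition above a per-plate limit, mean inhibition of low control wells plus 3 SD, cut at about 25% in these data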
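Material: rat Arfgap1 GAP domain (His6, aa 1-136), purified enzyme. Also added: human ARF1(Δ1-17)-GTP substrate. Compound dosing: 16.5 µM single point, 1.26% DMSO. Timing: enzyme reaction 120 min at 25 °C after 20 min preincubation. Signal: GDP detection by fluorescence polarization. Read-out basis: percent inhibition of GAP-stimulated GDP formation, scaled between DMSO and no-Arfgap1 medians.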
SMARCA2 activ – increases SMARCA2 function in MMTV reporter cells. 1% of 370,000 active. AID 652017. MG213 cells, MMTV-luciferase reporter, dexamethasone, overnight. activation, % at 9.1 µM; in the data active = activation above about 7.8%
A number is an active result; - = inactive; ? = inconclusive; . = no result shown.

SMILES	ASAP1 GAP inh	esBAF inh	ARFGAP1 inhibitor	SMARCA2 activ
CC(=O)c1ccc(Nc2ccc(-c3ccccc3C)nn2)cc1	-	83	-	-
O=C(Nc1ccccc1)OCCOc1ccccc1Br	-	45	-	-
C[C@@H]1CN([C@@H](C)CO)C(=O)c2cc(C#CC3CCCC3)cnc2O[C@H]1CN(C)C(=O)C1CC1	.	-	.	.
C[C@@H]1CN([C@H](C)CO)S(=O)(=O)c2ccc(-c3cncnc3)cc2O[C@H]1CN(C)C(=O)c1cccc(F)c1	.	-	.	.
CCc1nc(NC(C)(C)C)c2cnn(-c3ccccc3)c2n1	-	74	-	-
Cn1cc(Cl)c(/C(N)=N/OC(=O)c2ccccc2C(F)(F)F)n1	-	51	-	-
C[C@H](CO)N1C[C@H](C)[C@H](CN(C)Cc2ccc(Cl)c(Cl)c2)Oc2ccc(NS(=O)(=O)c3cccs3)cc2C1=O	.	-	.	.
O=C(Nc1ccc2oc(=O)ccc2c1)c1ccc(-c2ccccc2[N+](=O)[O-])o1	-	.	-	-
C[C@@H]1CN([C@@H](C)CO)C(=O)c2cccc(NC(=O)NC3CCCCC3)c2O[C@@H]1CN(C)S(C)(=O)=O	.	-	.	.
O=C(Nc1ncc(Cc2cccc(Cl)c2Cl)s1)C1CCCO1 (configuration not stated)	-	85	-	-
COc1cccc(NC(=O)CN(C)CC(=O)Nc2ccc3c(c2)OCO3)c1	-	-	-	-
Cc1ccc(S(=O)(=O)NCC[C@H]2CC[C@H](NC(=O)c3cccc(F)c3)[C@@H](CO)O2)cc1	.	-	.	.
CN(C)c1ccc(C(CN)c2c[nH]c3ccccc23)cc1 (configuration not stated)	-	39.4	-	-
COc1ccc(NC(=O)Nc2ccc3c(c2)C(=O)N([C@@H](C)CO)C[C@@H](C)[C@@H](CN(C)C(=O)NC(C)C)O3)cc1	.	-	.	.
COc1cc(N)ccc1NC(=O)c1cc2ccccc2o1	-	-	-	-
C[C@H]1CN([C@@H](C)CO)C(=O)c2cc(NC(=O)CCCN(C)C)ccc2O[C@H]1CN(C)S(=O)(=O)c1cn(C)cn1	.	-	.	.
Cc1ccc(OCCn2ncc3ccccc3c2=O)c(C)c1	-	-	-	-
COc1ccc(Cl)cc1C(=O)Nc1ccc2c(c1)OCO2	-	51	-	-
Cc1ccc(Nc2ncccc2C(=O)O)cc1C	-	49	-	-
Cc1noc(C)c1C(=O)Nc1nc2ccc(F)cc2s1	-	52	-	-
COC(=O)c1cccc(-n2c(C)cc(/C=C3\SC(=O)NC3=O)c2C)c1	-	45	-	-
O=C(Nc1ccc2c(c1)OCCO2)N1CCN(Cc2ccccc2)CC1	-	55	-	-
COCC(=O)N(C)C[C@H]1[C@H](c2ccccc2)[C@@H](CO)N1C(=O)Cc1ccncc1	.	-	.	.
N#Cc1ccccc1NC(=O)CSc1nnc(-c2ccccc2)n1-c1ccccc1	-	-	-	-
FC(F)(F)c1cccc(-c2cc3nc(NC4CCCCC4)ccn3n2)c1	-	43	-	-
SMILES	ASAP1 GAP inh	esBAF inh	ARFGAP1 inhibitor	SMARCA2 activ
C[C@H]1CCCCO[C@@H](CN(C)S(=O)(=O)c2ccc(F)cc2)[C@@H](C)CN([C@@H](C)CO)C(=O)c2cc(NS(=O)(=O)c3ccc(Cl)cc3)ccc2O1	.	-	.	.
COC1=Nc2ccccc2N2CCN=C12	-	.	-	-
COc1ccc(N2CCN(C(=O)CCNC(=O)c3ccc(C(C)(C)C)cc3)CC2)cc1	-	.	-	-
C[C@@H]1CCCCO[C@H](CN(C)C(=O)NC2CCCCC2)[C@@H](C)CN([C@@H](C)CO)C(=O)c2cc(NC(=O)c3ccncc3)ccc2O1	.	-	.	.
COc1ccc(Nc2nc(CC(C)=O)ns2)cc1	-	57	-	-
COc1cccc(/C(C)=N/N=C(\C)c2cccc(OC)c2)c1	-	70	-	-
CNC(=O)c1c(NC(=O)c2ccc(S(=O)(=O)N3CCCC3)cc2)sc2c1CCN(C(C)C)C2	-	.	-	-
Cc1cccc(C(=O)N2CCCC(c3nc(-c4ccc(C)o4)no3)C2)c1 (configuration not stated)	-	50.6	-	-
CC(C)NC(=O)C(=O)Nc1ccc2c(c1)N(S(=O)(=O)c1cccs1)CCC2	-	-	-	-
COc1cccc(NC(=S)Nc2cccc3ccccc23)c1	-	55	-	-
O=C(NCc1ccccc1F)c1cc(=O)[nH]c2ccccc12	-	-	-	-
Cc1noc(C)c1-c1ccc(C(=O)NC2CCCCC2)c2occc12	-	52.9	-	-
Cc1ccccc1C(=O)NC(=S)Nc1ccccc1C(=O)O	-	-	-	-
Cc1ccc(C2/C(=C(/O)c3cnn(-c4ccccc4)c3C)C(=O)C(=O)N2CCN2CCOCC2)o1 (configuration not stated)	-	50	-	-
